Screening results as filed in PubChem.
GPR7 antag: human neuropeptides B/W receptor 1 antagonism. GPR7-expressing cells, fluorescence antagonist assay. AID 1861. 290,000 tested, 1.1% active. P48145. inhibition, % at 4.4 µM; in the data active = inhibition above about 16%, passing the limit was not always enough;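 note: cells stimulated with the agonist NPW; 0% = agonist with vehicle and 100% = vehicle without agonist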
Target sequence (P48145 whole entry, looked up): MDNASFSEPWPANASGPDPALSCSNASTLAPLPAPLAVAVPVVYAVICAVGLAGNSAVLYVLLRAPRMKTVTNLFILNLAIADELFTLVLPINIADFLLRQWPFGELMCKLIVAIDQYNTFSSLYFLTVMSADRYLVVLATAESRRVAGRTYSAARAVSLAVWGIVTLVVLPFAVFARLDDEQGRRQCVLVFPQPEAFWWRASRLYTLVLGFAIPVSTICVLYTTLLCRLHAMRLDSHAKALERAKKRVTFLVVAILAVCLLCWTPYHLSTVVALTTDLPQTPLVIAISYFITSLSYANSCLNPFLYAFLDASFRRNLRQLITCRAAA
T cruzi repl: T. cruzi replication inhibition; T. cruzi beta-gal in NIH3T3, luminescence, 90 h; inhibition, % (no concentration beside the values); 300,000 tested, 1.4% active;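 active = mean inhibition across valid replicates above about 55%, limit read from the data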;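 note: signal also drops with host cell toxicity which is not excluded here; 0% = plate median of DMSO wells and 100% = zero luminescence signal; higher percent means less beta-gal luminescence so fewer parasites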
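System: Mouse NIH/3T3 fibroblasts infected with β-gal-expressing T. cruzi Tulahuen C4 | Quantity: NIH/3T3 cells, 5,000 per well | Reagent: 5000 reporter trypomastigotes per well | Dosing: Compound pinned at 50 nL/well, DMSO | Schedule: 3 h host attachment, then at least 90 h co-culture | Detection: GalScreen luminescence, 60 min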
HSF-1 act: increases HSF-1 driven luciferase reporter signal. NIH3T3-HGL HSF-1 luciferase reporter, MG132, 8 h; 100% = twice DMSO control signal. activation, % at 9 µM. 300,000 tested, 1.7% active. AID 504408;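 active = mean replicate activation of at least 50% with a set share of replicates each reaching 50%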;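 note: 0% = median of the neutral control wells and 100% = twice that signal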
Jurkat NFkB inh: inhibitors of the PMA/ionomycin-induced NF-kB reporter in Jurkat cells; PMA/ionomycin-induced NF-kB luciferase reporter, luminescence; inhibition, % at 4 µM; 330,000 tested, 0.53% active; AID 435003; in the data active = inhibition above about 50%
HSF1 inhib: HSF1 inhibition | NIH3T3-HGL HSE-luciferase, MG132-induced, luminescence 8 h; hits give low values | activity change, negative = inhibition, % at 7.5 µM (by protocol) | 300,000 tested, 0.77% active | AID 2098;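 active = more than half of replicate wells show activity change below -50%, luminescence cut by over half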;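 note: luciferase reports HSF-1 transcriptional activity via heat shock element; 0% = median of DMSO wells and -100% = zero luminescence signal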
697 NFkB inh: inhibitors of the PMA/ionomycin-induced NF-kB reporter in 697 B cells. inhibition, % at 4 µM. 697 B-cell NF-kB luciferase reporter, 16 h. 330,000 tested, 0.33% active; in the data active = inhibition above about 35%
Jurkat NFkB conf: lowers PMA/ionomycin-induced NF-kB signal in Jurkat cells; shares compounds with Jurkat NFkB inh; Jurkat NF-kB luciferase, 16 h; inhibition, % at 4 µM; 2,700 tested, 27% active; AID 435020;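 active = inhibition reaching about 45% at 4 µM in either replicate, limit read from the data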;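 note: plate controls were PMA/ionomycin stimulated DMSO wells for no effect and unstimulated DMSO wells for full effect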
* hit, by the source's call. In the library only some 4.8% were active in any assay of this set; here they are far more common.

Screening Cc1ccc2c(Cl)c(C(=O)Nc3cccnc3)sc2c1 returned GPR7 antag 13.3, T cruzi repl -17.3, HSF-1 act 10.2, Jurkat NFkB inh -32.8, HSF1 inhib 8.6 and 697 NFkB inh -19.2.
Screening Cc1noc(C)c1COc1ccccc1C(=O)N1CCN(c2cccc(C(F)(F)F)c2)CC1 returned Jurkat NFkB inh 55.4*, 697 NFkB inh -65.0 and Jurkat NFkB conf 16.2.
`CCCCC(=O)N(c1ccc(C(=O)O)cc1)c1nc(-c2ccc(Cl)cc2)c(CC)s1` gave GPR7 antag -14.5, T cruzi repl 37.8, HSF-1 act -2.7, Jurkat NFkB inh -12.3, HSF1 inhib 13.1 and 697 NFkB inh -41.6.
`COc1ccc(OCC(=O)Nc2ccccc2N2CCCCC2)cc1` gave GPR7 antag -12.9, T cruzi repl 25.9, HSF-1 act -8.8, Jurkat NFkB inh 63.5*, HSF1 inhib -0.6, 697 NFkB inh 3.9 and Jurkat NFkB conf 47.4.
Screening COc1ccc(OC)c(COC(=O)c2cc([N+](=O)[O-])ccc2N2CCOCC2)c1 returned Jurkat NFkB inh 52.1*, 697 NFkB inh -37.6 and Jurkat NFkB conf 30.2.
`Cc1ccc(CNS(=O)(=O)c2cc3c(cc2C)NC(=O)CO3)cc1` gave GPR7 antag -12.0, T cruzi repl 6.5, HSF-1 act -15.5, Jurkat NFkB inh -7.7, HSF1 inhib -4.4 and 697 NFkB inh 9.0.
C/C(=N\NC(=O)c1cc(C)nc2ccccc12)c1ccccn1 was read as Jurkat NFkB inh 94.6*, 697 NFkB inh -76.8 and Jurkat NFkB conf 44.8*.
`Cc1ccc(NC(=O)Nc2ccc3c(c2)OCO3)cc1F` gave GPR7 antag -5.8, T cruzi repl 11.0, HSF-1 act 22.0, Jurkat NFkB inh -174.1, HSF1 inhib 15.4, 697 NFkB inh -103.7 and Jurkat NFkB conf -51.5.
Screening Cc1[nH]c(C)c2c(=O)[nH]ncc12 returned GPR7 antag -3.0, T cruzi repl -4.4, HSF-1 act 12.7, Jurkat NFkB inh -11.5, HSF1 inhib -2.4 and 697 NFkB inh 10.9.
Screening COc1cc(/C=N/O)ccc1OCc1ccccc1Cl returned GPR7 antag -26.2, T cruzi repl -2.7, HSF-1 act 39.7, Jurkat NFkB inh -157.5, HSF1 inhib 28.0, 697 NFkB inh -103.4 and Jurkat NFkB conf -75.7.
`CCn1c(CNC(=O)c2ccccc2F)nnc1SCC(=O)Nc1nncs1` gave GPR7 antag -1.6, T cruzi repl -3.6, HSF-1 act 15.1, Jurkat NFkB inh 16.2, HSF1 inhib -2.0 and 697 NFkB inh 6.9.
`Cc1ccc(NC(=S)N2CCC(c3ccccc3)C2)c(Cl)c1` (stereo not given) gave GPR7 antag -14.5, T cruzi repl 7.8, HSF-1 act 1.2, Jurkat NFkB inh -165.3, HSF1 inhib -4.1, 697 NFkB inh -199.5 and Jurkat NFkB conf -98.0.
`Cc1ccc(C(=O)Nc2ccc3c4c(cccc24)CC3)cc1[N+](=O)[O-]` gave GPR7 antag 2.1, T cruzi repl 7.2, HSF-1 act 9.6, Jurkat NFkB inh 85.0*, HSF1 inhib 2.3, 697 NFkB inh -22.0 and Jurkat NFkB conf 13.4.
Fc1ccc(C(c2nnnn2Cc2cccs2)N2CCN(C3CCCC3)CC2)cc1 (stereo not given) was read as GPR7 antag 6.7, T cruzi repl -12.8, HSF-1 act -5.5, Jurkat NFkB inh 0.5, HSF1 inhib -8.8 and 697 NFkB inh 5.6.
COc1ccccc1N1C(=O)c2ccc(C(=O)Nc3ccc(C(=O)O)cc3)cc2C1=O was read as GPR7 antag -2.2, T cruzi repl -0.3, HSF-1 act -2.2, Jurkat NFkB inh -0.7, HSF1 inhib -2.9 and 697 NFkB inh 15.1.
Screening COc1ccc(-n2ncc(C(=O)N3CCN(c4ccc(F)cc4)CC3)c2C)cc1 returned GPR7 antag -8.0, T cruzi repl -0.3, HSF-1 act 19.1, Jurkat NFkB inh -4.3, HSF1 inhib 4.7 and 697 NFkB inh -14.8.
`CCOC(=O)C1CCN(S(=O)(=O)c2ccc3c(c2)CC(=O)N3C)CC1` gave GPR7 antag -7.5, T cruzi repl -4.8, HSF-1 act -16.1, Jurkat NFkB inh -10.4, HSF1 inhib 0.8 and 697 NFkB inh -4.6.
COc1ccc(NC(=O)C2CCC(CNS(=O)(=O)c3cccs3)CC2)cc1 (stereo not given) was read as GPR7 antag 2.9, T cruzi repl -20.4, HSF-1 act 13.5, Jurkat NFkB inh 11.6, HSF1 inhib 1.0 and 697 NFkB inh 8.3.
For COc1ccc(NC(=O)c2nc(C)c(C3(C)CC(c4ccccc4)=NO3)s2)cc1 (stereo not given) the results were T cruzi repl 13.7, HSF-1 act -31.5, Jurkat NFkB inh 55.4*, HSF1 inhib -15.6, 697 NFkB inh -13.8 and Jurkat NFkB conf 37.2.
For Cc1ccc(S(=O)(=O)NCCC(=O)Nc2ccc(S(=O)(=O)NC(C)C)cc2)cc1 the results were GPR7 antag -10.6, T cruzi repl -8.2, HSF-1 act 16.1, Jurkat NFkB inh 15.9, HSF1 inhib -7.1 and 697 NFkB inh 14.7.
Screening CCOc1ccc2c(c1)OC(c1ccc(OC)cc1)(C(F)(F)F)NC2=O (stereo not given) returned GPR7 antag 1.0, T cruzi repl 34.7, HSF-1 act 23.1, Jurkat NFkB inh 56.6*, HSF1 inhib 14.2, 697 NFkB inh -11.8 and Jurkat NFkB conf 39.8.
Screening COc1ccccc1-c1cc(C(=O)Nc2cc(C)nn2-c2ccccc2)no1 returned GPR7 antag -6.7, T cruzi repl -0.1, HSF-1 act -18.6, Jurkat NFkB inh 60.5*, HSF1 inhib 2.5, 697 NFkB inh -50.5 and Jurkat NFkB conf 32.4.
For Cc1cc(NC(=O)CSc2nc3ccccc3c(=O)n2C2CCCC2)no1 the results were GPR7 antag -7.3, T cruzi repl -11.1, HSF-1 act -30.9, Jurkat NFkB inh 64.2*, HSF1 inhib -23.6, 697 NFkB inh 14.7 and Jurkat NFkB conf 51.3*.
CCc1ccc2c(COC(=O)C3CSC4(C)CCC(=O)N34)cc(=O)oc2c1 (stereo not given) was read as Jurkat NFkB inh 11.4 and 697 NFkB inh 4.3.
For COc1ccc(-c2nc(-c3ccc(Br)o3)no2)cc1 the results were GPR7 antag -7.5, T cruzi repl -0.6, HSF-1 act 49.7, Jurkat NFkB inh -203.1, HSF1 inhib 25.6, 697 NFkB inh -242.5 and Jurkat NFkB conf -148.0.
`Cc1ccc(CNC(=O)Cc2ccc(-n3cccc3)cc2)cc1` gave GPR7 antag -2.1, T cruzi repl -32.9, HSF-1 act 9.2, Jurkat NFkB inh 52.7*, HSF1 inhib 4.1, 697 NFkB inh -41.7 and Jurkat NFkB conf 3.8.
